Experimental data from ChEMBL document CHEMBL1828575, “Design, synthesis and antiproliferative activities of biarylolefins based on polyhydroxylated and carbohydrate scaffolds” (Eur J Med Chem, 2011).

Columns and labels:
Type in all cases: functional
NCI/ADR-RES = assay: Antitumor activity against human NCI/ADR-RES cells after 48 hrs by SRB assay
In short: (§1)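 NCI60 panel in RPMI 1640 with 5% FBS and 2 mM L-glutamine. Cells were plated at 5000–40,000/well by doubling time, held 24 h, then time-zero plates were TCA-fixed. Five concentrations (10-fold or half-log dilutions of DMSO stocks) were applied for 48 h at 37 °C, 5% CO2. Cells were fixed with cold TCA (10% final adherent, 16% suspension) and stained with 0.4% SRB. Bound dye was dissolved in 10 mM Tris and read at 515 nm. GI50, TGI and LC50 were calculated per line.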

IGROV-1 = assay: Antitumor activity against human IGROV1 cells after 48 hrs by SRB assay; settings: IGROV-1, 48 h; in short: as §1
MDA-MB-468 = assay: Antitumor activity against human MDA-MB-468 cells after 48 hrs by SRB assay; settings: MDA-MB-468, 48 h; in short: as §1
CCRF-CEM = assay: Cytotoxicity against human CCRF-CEM cells assessed as cellular growth at 10 uM after 48 hrs by SRB assay
In short: (§2)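 NCI60 single-dose screen of cells in RPMI 1640 with 5% FBS and 2 mM L-glutamine, preincubated 24 h at 37 °C, 5% CO₂. Cells were then exposed 48 h to compound added from DMSO stock. TCA-fixed, stained with 0.4% SRB in 1% acetic acid, dye solubilised in 10 mM Tris base and read at 515 nm. Growth is given as percent of untreated control.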

SNB-19 = assay: Cytotoxicity against human SNB19 cells assessed as cellular growth at 10 uM after 48 hrs by SRB assay
In short: (§3)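 NCI-60 panel lines grown in RPMI 1640 with 5% FBS and 2 mM L-glutamine. Plated at 5000–40,000 cells/well and preincubated 24 h at 37 °C, 5% CO₂, with time-zero plates fixed in TCA. Compounds, dissolved in DMSO and diluted in medium, were applied for 48 h. Cells were TCA-fixed (10% final for adherent, 16% for suspension) and stained with 0.4% SRB in 1% acetic acid. Dye was solubilised in 10 mM Tris base and read at 515 nm; growth was expressed as a percentage of untreated control.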

UO-31 = assay: Antitumor activity against human UO31 cells after 48 hrs by SRB assay; settings: UO-31, 48 h
In short: (§4)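 NCI60 panel cells grown in RPMI 1640 with 5% FBS and 2 mM L-glutamine, plated at 5000–40,000 cells/well and preincubated 24 h at 37 °C, 5% CO₂. Compound was added from DMSO at five concentrations, 10-fold or 1/2 log dilutions, then incubated 48 h.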

786-0 = assay: Cytotoxicity against human 786-0 cells assessed as cellular growth at 10 uM after 48 hrs by SRB assay; in short: as §2
SF-539 [1] = assay: Cytotoxicity against human SF539 cells assessed as cellular growth at 10 uM after 48 hrs by SRB assay; in short: as §3
MDA-MB-231 = assay: Antitumor activity against human MDA-MB-231 cells after 48 hrs by SRB assay; settings: MDA-MB-231, 48 h; in short: as §1
SNB-75 = assay: Antitumor activity against human SNB75 cells after 48 hrs by SRB assay; settings: SNB-75, 48 h; in short: as §4
EKVX = assay: Cytotoxicity against human EKVX cells assessed as cellular growth at 10 uM after 48 hrs by SRB assay; in short: as §2
K562 = assay: Antitumor activity against human K562 cells after 48 hrs by SRB assay; settings: K562, 48 h; in short: as §1
NCI-H460 = assay: Antitumor activity against human NCI-H460 cells after 48 hrs by SRB assay; settings: NCI-H460, 48 h; in short: as §1
TK-10 = assay: Antitumor activity against human TK10 cells after 48 hrs by SRB assay; settings: TK-10, 48 h; in short: as §4
SF-539 [2] = assay: Antitumor activity against human SF539 cells after 48 hrs by SRB assay; settings: SF-539, 48 h; in short: as §4
CAKI-1 = assay: Antitumor activity against human Caki1 cells after 48 hrs by SRB assay; settings: CAKI-1, 48 h; in short: as §1
OVCAR-8 = assay: Cytotoxicity against human OVCAR8 cells assessed as cellular growth at 10 uM after 48 hrs by SRB assay; in short: as §3
SN12C = assay: Cytotoxicity against human SN12C cells assessed as cellular growth at 10 uM after 48 hrs by SRB assay; in short: as §3
COLO 205 = assay: Antitumor activity against human COLO205 cells after 48 hrs by SRB assay; settings: COLO 205, 48 h; in short: as §1
NCI-H322M = assay: Antitumor activity against human NCI-H322M cells after 48 hrs by SRB assay; in short: as §1
NCI-H226 = assay: Antitumor activity against human NCI-H226 cells after 48 hrs by SRB assay; settings: NCI-H226, 48 h; in short: as §1
[3] = read-out: LC50 (the source's name)
[4] = read-out: pLC50 (the source's name) (converted)

Work on `COc1ccc(/C(=C2\O[C@@H]([C@H]3COC(C)(C)O3)[C@H]3OC(C)(C)O[C@@H]23)c2cc(OC)c(OC)c(OC)c2)cc1O` yielded a GI50 (NCI/ADR-RES) of 4.26 µM, an LC50 (NCI/ADR-RES) greater than 100 µM and a TGI (NCI/ADR-RES) of 22.3 µM. It also gave a GI50 (IGROV-1; read-out: GI50) of 45.1 µM, a CC50 (IGROV-1; [3]) greater than 100 µM and a TGI (IGROV-1; read-out: TGI) greater than 100 µM. The GI50 (IGROV-1; read-out: pGI50 (converted)) was 44.7 µM, the CC50 (IGROV-1; [4]) was greater than 100 µM and the TGI (IGROV-1; read-out: pTGI) was greater than 100 µM. The GI50 (MDA-MB-468; read-out: GI50) was 17.8 µM, the CC50 (MDA-MB-468; [3]) was greater than 100 µM and the TGI (MDA-MB-468; read-out: TGI) was 63.6 µM. For the same compound, the GI50 (MDA-MB-468; read-out: pGI50 (converted)) was 25.7 µM, the CC50 (MDA-MB-468; [4]) was greater than 100 µM and the TGI (MDA-MB-468; read-out: pTGI (converted)) was 63.1 µM. For the same compound, the Activity (CCRF-CEM) was 60.8%, the Activity (SNB-19) was 27.56% and the GI50 (UO-31; read-out: GI50) was 21.7 µM. It also gave a CC50 (UO-31; [3]) greater than 100 µM, a TGI (UO-31; read-out: TGI) of 70.4 µM and a GI50 (UO-31; read-out: pGI50 (converted)) of 21.9 µM. The CC50 (UO-31; [4]) was greater than 100 µM, the TGI (UO-31; read-out: pTGI (converted)) was 70.8 µM and the Activity (786-0) was 86.28%. The Activity (SF-539 [1]) was 21.53%, the GI50 (MDA-MB-231) was 6.28 µM and the TGI (MDA-MB-231) was 69.7 µM. It also gave a CC50 (MDA-MB-231; [3]) greater than 100 µM, a GI50 (SNB-75) of 2.89 µM and a TGI (SNB-75) of 7.44 µM. It also gave a CC50 (SNB-75; [3]) greater than 100 µM, an Activity (EKVX) of 100.52% and a GI50 (K562; read-out: GI50) of 6.28 µM. It also gave a CC50 (K562; [3]) greater than 100 µM, a TGI (K562; read-out: TGI) greater than 100 µM and a GI50 (K562; read-out: pGI50 (converted)) of 6.31 µM. The CC50 (K562; [4]) was greater than 100 µM, the TGI (K562; read-out: pTGI) was greater than 100 µM and the GI50 (NCI-H460; read-out: GI50) was 29.3 µM. For the same compound, the CC50 (NCI-H460; [3]) was greater than 100 µM, the TGI (NCI-H460; read-out: TGI) was greater than 100 µM and the GI50 (NCI-H460; read-out: pGI50 (converted)) was 29.5 µM. For the same compound, the CC50 (NCI-H460; [4]) was greater than 100 µM, the TGI (NCI-H460; read-out: pTGI) was greater than 100 µM and the GI50 (TK-10; read-out: GI50) was 3.66 µM. It also gave a CC50 (TK-10; [3]) greater than 100 µM, a TGI (TK-10; read-out: TGI) of 86.3 µM and a GI50 (TK-10; read-out: pGI50 (converted)) of 36.3 µM. It also gave a CC50 (TK-10; [4]) greater than 100 µM, a TGI (TK-10; read-out: pTGI (converted)) of 87.1 µM and a GI50 (SF-539 [2]) of 3.15 µM. For the same compound, the TGI (SF-539 [2]) was 8.75 µM, the CC50 (SF-539 [2]; [3]) was 86 µM and the GI50 (CAKI-1; read-out: GI50) was 14.6 µM. The CC50 (CAKI-1; [3]) was greater than 100 µM, the TGI (CAKI-1; read-out: TGI) was 42.2 µM and the GI50 (CAKI-1; read-out: pGI50 (converted)) was 14.8 µM. The CC50 (CAKI-1; [4]) was greater than 100 µM, the TGI (CAKI-1; read-out: pTGI (converted)) was 42.7 µM and the Activity (OVCAR-8) was 96.09%. It also gave an Activity (SN12C) of 84.5%, a GI50 (COLO 205; read-out: GI50) of 27.3 µM and a CC50 (COLO 205; [3]) greater than 100 µM. The TGI (COLO 205; read-out: TGI) was 63.7 µM, the GI50 (COLO 205; read-out: pGI50 (converted)) was 27.5 µM and the CC50 (COLO 205; [4]) was greater than 100 µM. The TGI (COLO 205; read-out: pTGI (converted)) was 63.1 µM, the GI50 (NCI-H322M; read-out: GI50) was 9.6 µM and the CC50 (NCI-H322M; [3]) was greater than 100 µM. For the same compound, the TGI (NCI-H322M; read-out: TGI) was greater than 100 µM, the GI50 (NCI-H322M; read-out: pGI50 (converted)) was 9.55 µM and the CC50 (NCI-H322M; [4]) was greater than 100 µM. It also gave a TGI (NCI-H322M; read-out: pTGI) greater than 100 µM, a GI50 (NCI-H226; read-out: GI50) of 64.7 µM and a CC50 (NCI-H226; [3]) greater than 100 µM. For the same compound, the TGI (NCI-H226; read-out: TGI) was greater than 100 µM, the GI50 (NCI-H226; read-out: pGI50 (converted)) was 64.6 µM and the CC50 (NCI-H226; [4]) was greater than 100 µM. The TGI (NCI-H226; read-out: pTGI (converted)) was greater than 100 µM.
